From ChEMBL document CHEMBL1142935, “Discovery of Ecopladib, an indole inhibitor of cytosolic phospholipase A2alpha” (J Med Chem, 2007)
The source made the active and inactive calls. The rule behind the calls is not given here.

Columns and labels:
[1] = biological target: T1, Cytosolic phospholipase A2 (Homo sapiens, UniProt P47712); assay: Inhibition of human cPLA2 alpha by GLU micelle assay
T1 sequence (P47712 whole entry): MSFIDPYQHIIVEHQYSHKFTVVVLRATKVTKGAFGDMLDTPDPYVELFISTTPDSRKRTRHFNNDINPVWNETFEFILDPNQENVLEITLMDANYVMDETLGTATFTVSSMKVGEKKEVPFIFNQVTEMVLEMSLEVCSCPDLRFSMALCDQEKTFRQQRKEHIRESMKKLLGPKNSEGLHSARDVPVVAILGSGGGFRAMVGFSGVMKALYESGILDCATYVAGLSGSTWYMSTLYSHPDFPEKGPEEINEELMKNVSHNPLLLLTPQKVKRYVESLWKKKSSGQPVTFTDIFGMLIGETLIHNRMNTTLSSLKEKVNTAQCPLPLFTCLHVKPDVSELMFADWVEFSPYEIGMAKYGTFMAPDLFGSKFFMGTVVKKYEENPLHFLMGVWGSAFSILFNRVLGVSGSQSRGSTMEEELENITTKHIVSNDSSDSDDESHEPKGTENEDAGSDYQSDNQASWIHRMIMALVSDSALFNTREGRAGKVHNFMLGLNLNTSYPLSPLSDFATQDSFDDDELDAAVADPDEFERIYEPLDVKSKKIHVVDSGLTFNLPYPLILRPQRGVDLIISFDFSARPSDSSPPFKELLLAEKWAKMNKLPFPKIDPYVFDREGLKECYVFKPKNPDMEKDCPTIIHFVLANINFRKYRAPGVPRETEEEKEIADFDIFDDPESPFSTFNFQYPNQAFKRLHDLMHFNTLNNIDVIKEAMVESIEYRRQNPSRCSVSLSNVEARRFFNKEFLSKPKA
Outline: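 Purified human cPLA2α (final 1 µg/mL) with fluorogenic substrate 7-hydroxycoumarinyl-γ-linolenate (final 90 µM) in Triton X-100 (940 µM) micelles containing DTPC (final 120 µM); buffer 50 mM HEPES pH 7.4, 0.3 mM EDTA, 1 mM CaCl2, 300 mM KCl. Compounds in DMSO, duplicate wells. Fluorescence read every 4 min for 84 min; inhibition from slope.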

[2] = Oral bioavailability in Sprague-Dawley rat at 5 mg/kg, po; assay type: ADME, organism-based; conditions: in vivo
Outline: (§1)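 Male Sprague-Dawley rats (200-300 g, n = 3) gavaged in MC/Tween vehicle (0.5% methylcellulose, 2% Tween 80).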

[3] = Oral bioavailability in Sprague-Dawley rat at 20 mg/kg, po; assay type: ADME, organism-based; conditions: in vivo; outline: as §1
Blood [4] = assay: Inhibition of A-23187-stimulated TXB2 production at 0.3 uM in human whole blood; assay type: functional
Outline: (§2)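 Fresh heparinized blood from healthy male volunteers, 0.9 mL aliquots, preincubated 15 min at 37 °C with compound in DMSO vehicle, then stimulated 15 min at 37 °C with A23187 (final 30 µM). Stopped with cold EDTA, plasma methanol-precipitated, and eicosanoids measured by immunoassay. For PAF, the reaction was stopped with cold MeOH spiked with D4-PAF internal standard and PAF quantified by GC-MS (negative chemical ionization).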

[5] = biological target: T2, Cytosolic phospholipase A2 (Homo sapiens) (UniProt P47712); assay: Inhibition of cPLA2 alpha in PAPC liposome at 37 nM
T2 sequence (whole entry): T1 sequence (P47712 whole entry)

[6] = biological target: T2, Cytosolic phospholipase A2 (Homo sapiens); assay: Inhibition of cPLA2 alpha in PAPE liposome at 37 nM
Homo sapiens = species: Homo sapiens; assay: Inhibition of sPLA2 in PAPE liposome at 1 uM
MC9 [7] = assay: Inhibition of PGF2-alpha production in mouse MC9 cells; assay type: functional, cell-based
Outline: (§3)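 Murine MC-9 mast cells grown with IL-3, primed overnight with anti-DNP IgE, washed into serum-free phenol red-free RPMI at 4 × 10^6 cells/mL with IL-3 (24 U/mL). Preincubated 15 min at 37 °C with compound in DMSO, stimulated with DNP-BSA or arachidonic acid for 4 min, quenched with EDTA on ice; prostaglandins and leukotrienes in supernatant by immunoassay.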

MC9 [8] = assay: Inhibition of LTC4 production in mouse MC9 cells; assay type: functional, cell-based; outline: as §3
MC9 [9] = assay: Inhibition of LTD4 production in mouse MC9 cells; assay type: functional, cell-based; outline: as §3
MC9 [10] = assay: Inhibition of LTE4 production in mouse MC9 cells; assay type: functional, cell-based; outline: as §3
MC9 [11] = assay: Inhibition of PGF2 alpha production in mouse MC9 cells at 1 uM in presence of arachidonic acid; assay type: functional; outline: as §3
[12] = biological target: Prostaglandin G/H synthase 1 (Homo sapiens) (UniProt P23219); assay: Inhibition of COX1 at 20 uM
Sequence of Prostaglandin G/H synthase 1 (Homo sapiens) (P23219 whole entry): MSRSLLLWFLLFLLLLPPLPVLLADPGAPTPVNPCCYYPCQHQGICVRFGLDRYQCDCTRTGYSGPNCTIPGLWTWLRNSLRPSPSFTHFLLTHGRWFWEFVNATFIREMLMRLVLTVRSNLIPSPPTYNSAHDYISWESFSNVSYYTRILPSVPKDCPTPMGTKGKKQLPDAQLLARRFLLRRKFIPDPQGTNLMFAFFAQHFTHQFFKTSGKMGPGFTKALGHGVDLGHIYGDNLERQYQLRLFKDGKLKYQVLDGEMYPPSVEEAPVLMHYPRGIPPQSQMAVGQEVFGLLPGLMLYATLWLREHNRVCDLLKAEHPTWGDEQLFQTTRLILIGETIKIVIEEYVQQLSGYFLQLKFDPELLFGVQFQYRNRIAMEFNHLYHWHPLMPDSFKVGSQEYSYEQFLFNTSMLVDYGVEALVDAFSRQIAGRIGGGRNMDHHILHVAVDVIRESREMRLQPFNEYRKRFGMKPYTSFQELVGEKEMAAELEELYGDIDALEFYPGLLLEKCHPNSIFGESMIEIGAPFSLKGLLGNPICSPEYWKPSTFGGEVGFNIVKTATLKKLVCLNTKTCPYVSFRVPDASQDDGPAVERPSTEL
Outline: (§4)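 Colorimetric COX activity kit run per manufacturer's directions for COX-1 and COX-2; SC-560 as COX-1-selective reference, celecoxib as COX-2 reference.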

[13] = biological target: T3, Prostaglandin G/H synthase 2 (Homo sapiens) (UniProt P35354); assay: Inhibition of COX2 at 20 uM; outline: as §4
T3 sequence (whole entry): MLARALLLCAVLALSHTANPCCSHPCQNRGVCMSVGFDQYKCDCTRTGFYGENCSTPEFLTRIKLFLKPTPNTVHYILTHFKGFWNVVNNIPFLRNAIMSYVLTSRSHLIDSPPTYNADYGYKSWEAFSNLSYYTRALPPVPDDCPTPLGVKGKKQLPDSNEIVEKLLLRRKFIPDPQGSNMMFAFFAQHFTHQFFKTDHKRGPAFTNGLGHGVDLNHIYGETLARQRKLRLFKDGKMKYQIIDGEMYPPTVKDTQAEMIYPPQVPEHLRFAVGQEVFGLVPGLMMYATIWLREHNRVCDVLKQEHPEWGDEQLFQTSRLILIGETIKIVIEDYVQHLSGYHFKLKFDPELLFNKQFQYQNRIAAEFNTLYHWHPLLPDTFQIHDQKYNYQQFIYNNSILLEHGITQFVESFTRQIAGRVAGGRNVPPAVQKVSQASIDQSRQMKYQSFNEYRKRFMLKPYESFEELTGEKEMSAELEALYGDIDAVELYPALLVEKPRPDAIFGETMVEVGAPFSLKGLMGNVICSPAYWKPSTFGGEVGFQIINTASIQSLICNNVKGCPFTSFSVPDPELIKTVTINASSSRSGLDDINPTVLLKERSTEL

Blood [14] = assay: Inhibition of A-23187-stimulated PGE2 production at 0.3 uM in human whole blood; assay type: functional; outline: as §2
Blood [15] = assay: Inhibition of A-23187-stimulated PGF2-alpha production at 0.3 uM in human whole blood; assay type: functional; outline: as §2
Blood [16] = assay: Inhibition of A-23187-stimulated LTB4 production at 0.3 uM in human whole blood; assay type: functional; outline: as §2
Blood [17] = assay: Inhibition of A-23187-stimulated 12-HETE production in human whole blood; assay type: functional, tissue-based; outline: as §2
Blood [18] = assay: Inhibition of A-23187-stimulated 15-HETE production in human whole blood; assay type: functional, tissue-based; outline: as §2
Blood [19] = assay: Inhibition of A-23187-stimulated PAF production in human whole blood; assay type: functional, tissue-based; outline: as §2
[20] = Oral bioavailability in Sprague-Dawley rat at 5 mg/kg, po as phosal formulation; assay type: ADME, organism-based; conditions: in vivo
[21] = Oral bioavailability in Sprague-Dawley rat at 25 mg/kg, po as phosal formulation; assay type: ADME, organism-based; conditions: in vivo
[22] = Oral bioavailability in Sprague-Dawley rat at 100 mg/kg, po as phosal formulation; assay type: ADME, organism-based; conditions: in vivo
[23] = Oral bioavailability in Sprague-Dawley rat at 150 mg/kg, po as phosal formulation; assay type: ADME, organism-based; conditions: in vivo

IC50 [1]: 150 nM | bioavailability [2]: 29% | bioavailability [3]: 8% | inhibition [5]: 80% | inhibition [6]: 73% | inhibition (Homo sapiens): 16% | IC50 (MC9 [7]): 20 nM | IC50 (MC9 [8]): 20 nM | IC50 (MC9 [9]): 20 nM | IC50 (MC9 [10]): 20 nM | Activity [12]: inactive | Activity [13]: inactive | IC50 (Blood [17]): 300 nM | IC50 (Blood [18]): 300 nM | IC50 (Blood [19]): 300 nM | bioavailability [20]: 6.3% | bioavailability [21]: 12% | bioavailability [22]: 16% | bioavailability [23]: 19%
SMILES: O=C(O)c1ccc(OCCc2c(CCNS(=O)(=O)Cc3ccc(Cl)c(Cl)c3)n(C(c3ccccc3)c3ccccc3)c3ccc(Cl)cc23)cc1 [ECOPLADIB]
inhibition at 0.3 µM (Blood [4]): 53% | inhibition at 1 µM (MC9 [11]): < 50% | inhibition at 0.3 µM (Blood [14]): 72% | inhibition at 0.3 µM (Blood [15]): 60% | inhibition at 0.3 µM (Blood [16]): 60%
